# Furin inhibitor: blocks human furin protease activity. P09958. 220,000 tested, 0.061% active. purified furin, fluorogenic substrate cleavage. inhibition, % at 20 µM or 30 µM; in the data active = inhibition above about 25%
# ABCB1 block: human ABCB1 inhibition, ABCG2 as counter-screen. AID 1326. CCRF-Adr cells, JC-1 efflux, flow cytometry. inhibition, % at 6.6 µM. P08183. 190,000 tested, 0.067% active; in the data active = inhibition above about 40%;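 also: 0% = vehicle and 100% = reference inhibitor; higher value means more JC-1 retained so stronger ABCB1 efflux block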
# NCF1 inh: p47phox (human) inhibition; P14598; p47phox/p22phox peptide binding, fluorescence polarization, 2 h; inhibition, % at 24.7 µM; 220,000 tested, 0.53% active;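 active = inhibition above about 30%, limit read from the data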;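 also: 0% = p47phox with labelled peptide and 100% = labelled peptide alone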
# ABCG2 block: human ABCG2 inhibition, ABCB1 as counter-screen; IgMXP3 cells, JC-1 efflux, flow cytometry; inhibition, % at 6.6 µM; 190,000 tested, 0.1% active; AID 1325;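 active = inhibition above 80%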;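 also: 0% = DMSO and 100% = nicardipine control wells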
# Target sequence (Q9UNQ0 whole entry, looked up): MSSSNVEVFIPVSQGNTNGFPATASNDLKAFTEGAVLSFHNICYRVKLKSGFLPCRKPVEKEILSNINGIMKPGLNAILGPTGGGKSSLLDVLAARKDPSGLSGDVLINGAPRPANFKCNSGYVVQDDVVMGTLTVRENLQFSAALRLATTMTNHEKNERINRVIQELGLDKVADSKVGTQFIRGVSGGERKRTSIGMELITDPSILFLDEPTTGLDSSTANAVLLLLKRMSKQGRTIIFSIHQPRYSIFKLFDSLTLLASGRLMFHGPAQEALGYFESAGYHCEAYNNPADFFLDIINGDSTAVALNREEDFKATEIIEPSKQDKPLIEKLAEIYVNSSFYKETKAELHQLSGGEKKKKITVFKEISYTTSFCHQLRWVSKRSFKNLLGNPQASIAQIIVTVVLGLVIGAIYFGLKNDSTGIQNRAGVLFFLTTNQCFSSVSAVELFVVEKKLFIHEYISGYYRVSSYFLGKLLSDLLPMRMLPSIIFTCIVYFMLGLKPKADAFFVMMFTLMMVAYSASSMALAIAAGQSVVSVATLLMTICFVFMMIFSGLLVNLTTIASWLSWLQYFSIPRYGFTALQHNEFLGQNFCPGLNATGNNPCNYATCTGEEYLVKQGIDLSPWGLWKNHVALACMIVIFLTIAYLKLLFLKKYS
#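 Assay system – ABCG2 IgMXP3 and barcoded ABCB1 CCRF-Adr cell mix · Input – 3 million cells/mL in well · Reagent – JC-1 fluorescent substrate · Compound – single test compound dose, 6.6 µM final · Timing – 10 min exposure at 25 °C with rotation, no wash · Detection – flow cytometry of retained JC-1 fluorescence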
# HSV augment: increases HSV replication in cells. 220,000 tested, 0.005% active. AID 1956. HSV replication augmentation in cells, fold increase. maximum fold increase; in the data active = maximum fold increase above about 1.5; inconclusive = no clear call, values can overlap the other calls; tested in PC3 cells
# Arbovirus inh: blocks arbovirus infection; arbovirus infection cell-based antiviral screen; inhibition, % at 10 µM; 200,000 tested, 0.37% active; in the data active = inhibition above about 30%
# * hit, by the source's call; i = inactive; ? = inconclusive; · = no result given. Shown are actives, neighbours in structure and some others; about 0.95% of the full set was active somewhere.
SMILES,Furin inhibitor,ABCB1 block,NCF1 inh,ABCG2 block,HSV augment,Arbovirus inh
CCN(Cc1ccncc1)Cc1c(O)ccc2cc(Br)ccc12,-25.5,-0.5,13.8,-1.1,i,30.9*
COC(=O)c1cc2n3ccccc3c(C)c(-c3ccccc3)c-2c1C(=O)OC,0.2,1.0,52.8*,6.6,?,3.9
CC(=O)CSc1nnc(-c2cnccn2)n1-c1ccccc1,-3.9,0.5,39.7*,1.4,·,4.6
CCC(C)Sc1nc2c(c(=O)[nH]1)C(c1cccs1)C1=C(CCCC1=O)N2 (stereo not drawn),-21.1,-0.1,-31.5,-0.3,i,32.9*
Cc1ccc(OCC(=O)NNc2c3ccccc3nc3ccccc23)cc1,-4.8,2.7,30.4*,18.6,i,-4.0
COc1ccc(Cc2nc(C(=O)NCc3ccccc3OC)cs2)cc1,-14.1,0.5,31.3*,1.3,i,6.9
Cc1ccc(N2C(=O)/C(=C\c3ccc(C(C)C)cc3)N=C2SC2CCOC2=O)cc1 (stereo not drawn),-12.4,-0.4,-14.1,-1.8,i,39.2*
CCc1ccc(S(=O)(=O)/N=C2\C=CC(=O)c3ccccc32)cc1,-29.2,-1.5,5.6,-4.2,i,-33.3
COc1ccccc1-n1c(C)nc2cc(C(=O)O)ccc21,-12.0,1.3,39.3*,8.2,i,2.9
CN(C(=O)c1cc2ccccc2oc1=O)C1(C)CCS(=O)(=O)C1 (stereo not drawn),-3.9,0.0,3.1,1.0,i,-1.6
CCOC(=O)c1nn(-c2ccc(Cl)cc2)c2nc(Nc3ccccc3)cc(=O)n12,-12.5,0.7,-1.7,13.8,·,41.9*
O=C(Nc1scc(-c2cccs2)c1C(=O)O)c1cccs1,9.6,0.9,-9.3,7.2,i,49.6*
CN(C1CCCCC1)S(=O)(=O)c1ccc2c(c1)c(=O)c(C(=O)NCCN1CCCC1)cn2C,-21.5,0.1,51.3*,0.3,i,0.2
CCCCCCCCCCCCCCCC[n+]1ccc(/C=N/O)cc1,-14.6,1.2,97.0*,2.4,i,-40.5
COc1ccc(CN2CCN(C(=O)C3CCC(CNS(=O)(=O)c4ccc(C)cc4)CC3)CC2)c(OC)c1OC (stereo not drawn),-25.7,-0.2,-4.0,-0.2,i,-5.4
CNc1ccccc1C(C)(C)c1cc(-c2cc(C)cc(C)c2)no1,-7.0,1.0,-5.8,9.7,i,21.3
Cn1cc(/C=C(\C#N)C(=O)Nc2cccc([N+](=O)[O-])c2)c2ccccc21,-8.3,-1.3,36.9*,-7.8,i,2.1
CN(C)C(=O)COC(=O)c1ccccc1Nc1ccc(SC(F)F)cc1,-12.9,-0.1,-8.2,0.2,i,32.7*
Cc1ccc(-n2cccc2/C=C2\C(=N)N3N=C(C(C)C)SC3=NC2=O)cc1,-20.4,0.7,-39.0,2.0,i,32.4*
O=C/C(=C\Nc1ccc(Cl)cn1)c1nc2cc(Cl)ccc2o1,-2.2,0.1,-76.7,7.2,i,30.3*
O=C(Nc1nnc(SCc2ccccc2Cl)s1)C1COc2ccccc2O1 (stereo not drawn),-13.2,0.1,-7.0,2.9,i,41.2*
O=C(c1cc2nc(-c3cccs3)cc(C(F)(F)Cl)n2n1)N1CCCc2ccccc21,-32.9,-1.4,-18.5,-4.7,i,3.1
O=C(c1ccc2c(c1)OCCCO2)N1CCCCC1,-21.7,·,0.9,·,i,·
CC(C)(C)NC(=S)NCc1ccncc1,-22.8,0.0,1.7,0.1,i,5.7
O=[N+]([O-])c1c(NCc2ccccc2)cc(N2CCc3ccccc3C2)c2nonc12,-10.5,4.6,-39.6,26.7,i,-2.4
SMILES,Furin inhibitor,ABCB1 block,NCF1 inh,ABCG2 block,HSV augment,Arbovirus inh
O=C(C1CC1)N1CCc2sccc2C1c1ccc(Cl)cc1 (stereo not drawn),-16.3,·,-16.5,·,i,·
C/C=C/C(=O)Nc1cccc(C2=NOC3(C2)C[C@@H](C(N)=O)N(C(=O)/C(C)=C/C)C3)c1 (stereo partly drawn),-28.1,·,-15.3,·,i,·
O=S(=O)(Nc1ccc(-c2nnc(SCc3ccc(Cl)cc3)o2)cc1)c1ccccc1,2.7,0.5,-14.1,-0.9,i,30.8*
FC(F)(F)c1cccc(NC(=S)Nc2cccc(NC(=S)Nc3cccc(C(F)(F)F)c3)n2)c1,-14.8,·,-47.5,·,i,·
COc1ccccc1Nc1cc(C(=O)N2CCc3ccccc3C2)c2ccccc2n1,-18.8,1.0,-14.3,2.3,i,12.0
Cc1nc(NCc2ccco2)c2c3c(sc2n1)CCC3,-22.9,1.3,-11.2,5.5,i,-18.1
Cc1ccc(CN(CC(=O)NC2CCCC2)C(=O)CSc2nnc(COc3ccccc3)o2)cc1,25.0*,1.4,-13.6,1.6,i,1.1
O=C(NCCc1ccncc1)Nc1cccc(Cl)c1,-10.1,0.2,-5.4,2.4,i,1.8
COC(=O)c1ccccc1NC(=O)C1CCN(C(=O)c2cc(OC)c(OC)c(OC)c2)CC1,-16.2,1.3,-8.4,13.5,i,124.0*
Oc1ccc(Br)cc1-c1cc(-c2ccc(Cl)cc2)n[nH]1,-19.5,0.1,-57.6,2.6,i,73.5*
Cc1onc(-c2ccc(Cl)cc2)c1-c1ccnc(SCC(=O)Nc2ccc(C(C)C)cc2)n1,-4.5,·,-10.1,·,i,·
O=C(CSc1nc(O)cc(=O)[nH]1)N1c2ccccc2CCc2ccccc21,-23.9,·,-24.9,·,i,·
COc1cccc(C2C=C(c3cccs3)Nc3ncnn32)c1OC (stereo not drawn),-4.2,-0.1,-26.1,-0.1,i,-6.8
COc1ccc(O)c(-c2cc(-c3cccc(Br)c3)n[nH]2)c1,-17.5,1.2,-16.4,5.5,·,-37.0
CCN(C(=O)CSc1nc2nc(C)cc(C)n2n1)C1CCS(=O)(=O)C1 (stereo not drawn),-20.6,0.2,-8.2,0.6,i,-2.2
O=C(Nc1nnc(C2CC2)s1)c1cc(S(=O)(=O)N2CCCCC2)ccc1N1CCOCC1,-23.6,·,-7.5,·,i,·
O=Cc1cn(-c2ccccc2)nc1-c1cc2c(ccc3ccccc32)oc1=O,-9.9,-0.3,-24.8,12.8,·,1.9
CCC(C)[C@@H](N)C(=O)N/N=C/c1ccc2ncccc2c1 (stereo partly drawn),-9.5,-0.1,-0.5,5.8,i,-1.0
CCN1C(=O)/C(=C/c2nc3ccccc3c(=O)[nH]2)c2ccccc21,-16.3,0.0,39.3*,7.6,i,1.2
CCOC(=O)c1c(CSC(=N)N)n(-c2ccc(Br)cc2)c2cc(Br)c(OC(C)=O)cc12,-13.9,1.4,92.7*,5.8,i,-34.5
COc1ccc(C(=O)/C=C/C(=O)N(CC(=O)NC2CCCCC2)Cc2ccc(F)cc2)c(O)c1,-8.7,0.8,33.2*,1.2,i,-40.1
O=C(/C(=N/N=C/c1ccc(O)c(O)c1)c1ccccc1)c1ccccc1,-19.3,-1.9,-25.1,-9.5,i,-41.0

# From PubChem
